Activity calls are given as the source filed them. No cut-off for these calls is given here.

This note sets out measurements from ChEMBL document CHEMBL1811768, “Synthesis of N-substituted 3,5-bis(arylidene)-4-piperidones with high antitumor and antioxidant activity” (J Med Chem, 2011).

In data set [1] the test system is MCF7. Briefly: Cytotoxicity against human MCF7 cells assessed as cell viability at 10 uM after 24 hrs by MTT assay relative to control. Type of data set: functional. The following applies: MCF7, 24 h, read-out: Activity. The essentials:
(§1)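 MTT viability assay in human A2780 and MCF-7 cancer cells. Cells were exposed to compound at 10 μM for 24 h. Results are given as percent cell viability relative to the respective untreated control.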

In data set [2] the test system is A2780. Briefly: Cytotoxicity against human A2780 cells assessed as cell viability at 10 uM after 24 hrs by MTT assay relative to control. The format is functional. The following applies: A2780, 24 h, read-out: Activity. Put shortly: as §1
On the technique in general: Formazan colour is commonly taken as a measure of viable cells.

The nature of data set [3]: Cytotoxicity against rat H9c2 cells assessed as cell viability at 10 uM after 24 hrs by MTT assay relative to control. The format is cell-based. Conditions: read-out: Activity.
Data set [4] is described as follows: Inhibition of JAK/STAT3 pathway in human A2780 cells assessed as reduction in VEGF level. The format is cell-based.
For data set [5], the system named is A2780. The experiment in a line: Induction of cell cycle arrest at G2/M phase in human A2780 cells assessed as modulation of p21 expression. The format is functional, cell-based.
For the next data set, the system named is OVCA3. Briefly: Cytotoxicity against human OVCA3 cells by MTT assay. Type of data set: functional, cell-based.
The next data set concerns OV4. Briefly: Cytotoxicity against human OV4 cells by MTT assay. Type of data set: functional, cell-based.
A further data set deals with SK-OV-3. The experiment in a line: Cytotoxicity against human SKOV3 cells by MTT assay. Type of data set: functional, cell-based.
Data set [6] concerns A2780. The experiment in a line: Antitumor activity against human A2780 cells in xenograft model assessed as reduction of JAK phosphorylation level in tumor. Type of data set: functional, cell-based.
A short description of data set [7]: Inhibition of JAK/STAT3 pathway in human A2780 cells assessed as reduction in Bcl-2 level. The format is cell-based.
The subject of data set [8] is A2780. The experiment in a line: Induction of cell cycle arrest at G2/M phase in human A2780 cells assessed as modulation of cyclin expression. Type of data set: functional, cell-based.
Data set [9] deals with A2780. The experiment in a line: Induction of cell cycle arrest at G2/M phase in human A2780 cells assessed as modulation of CDK2 expression. Type of data set: functional, cell-based.
Data set [10] relates to A2780. Briefly: Antitumor activity against human A2780 cells in xenograft model assessed as increase of PARP level in tumor. The format is functional, cell-based.
A further data set relates to Liver. The experiment in a line: Biodistribution in ip dosed rat liver after 3 hrs. Conditions: in vivo. Type of data set: ADME, organism-based.
The subject of data set [11] is A2780. The experiment in a line: Induction of cell cycle arrest at G2/M phase in human A2780 cells assessed as modulation of p53 expression. The format is functional, cell-based.
The next data set relates to PA-1. Briefly: Cytotoxicity against human PA1 cells by MTT assay. Type of data set: functional, cell-based.
For a further data set, the system named is Rattus norvegicus. Briefly: Biodistribution in ip dosed rat stomach after 3 hrs. Type of data set: ADME, organism-based. The following applies: in vivo.
The test system of data set [12] is A2780. The experiment in a line: Induction of apoptosis in human A2780 cells assessed as caspase 3 activation by Western blot analysis. The format is functional, cell-based.
Data set [13] relates to A2780. Briefly: Antitumor activity against human A2780 cells in xenograft model assessed as reduction of STAT3 phosphorylation at Tyr705/Ser727 level in tumor. Type of data set: functional, cell-based. In general terms: A xenograft is tissue or cells of one species grown in another, often human tumour cells in immunodeficient mice.
In data set [14] the target is Tyrosine-protein kinase JAK1 (Homo sapiens) (UniProt P23458). The experiment in a line: Inhibition of JAK1 phosphorylation in human A2780 cells. Type of data set: cell-based.
The target of data set [15] is Signal transducer and activator of transcription 3 (Homo sapiens) (UniProt P40763). Briefly: Inhibition of STAT3 phosphorylation at Tyr705/Ser727 in human A2780 cells by Western blot analysis. The format is cell-based.
The species entered for a further data set is Homo sapiens. Briefly: Cytotoxicity against human A2780DDP cells by MTT assay. Type of data set: functional, cell-based.
Data set [16] relates to MCF7. The experiment in a line: Induction of apoptosis in human MCF7 cells assessed as caspase 3 activation by Western blot analysis. Type of data set: functional, cell-based. (In general: In western blotting, separated proteins are transferred to a membrane and probed.)
For another data set, the system named is Blood. Briefly: Biodistribution in ip dosed rat blood after 3 hrs. The format is ADME, organism-based. The following applies: in vivo.
The test system of the next data set is Kidney. Briefly: Biodistribution in ip dosed rat kidney after 3 hrs. The format is ADME, organism-based. The following applies: in vivo.
Data set [17] in a line: Inhibition of JAK/STAT3 pathway in human A2780 cells assessed as reduction in Bcl-xL level. Type of data set: cell-based.
Data set [18] deals with A2780. The experiment in a line: Antitumor activity against human A2780 cells in xenograft model assessed as tumor growth inhibition. Type of data set: functional, cell-based.
Data set [19] concerns A2780. The experiment in a line: Induction of cell cycle arrest at G2/M phase in human A2780 cells assessed as modulation of p27 expression. The format is functional, cell-based.
The target of data set [20] is Signal transducer and activator of transcription 3 (Homo sapiens) (UniProt P40763). Briefly: Inhibition of STAT3 phosphorylation at Tyr705 in human A2780 cells. The format is cell-based.
In data set [21] the test system is A2780. Briefly: Induction of Fas/CD95 expression in human A2780 cells. Type of data set: functional, cell-based.
The subject of data set [22] is A2780. Briefly: Induction of apoptosis in human A2780 cells assessed as caspase 3 activation. Type of data set: functional, cell-based.
Data set [23] relates to A2780. The experiment in a line: Antitumor activity against human A2780 cells in xenograft model assessed as increase of caspase 3 level in tumor. The format is functional, cell-based.
Data set [24] has as its system A2780. The experiment in a line: Induction of apoptosis in human A2780 cells assessed as caspase 8 activation. Type of data set: functional, cell-based.
Data set [25] concerns MCF7. The experiment in a line: Induction of apoptosis in human MCF7 cells assessed as cleavage of PARP by Western blot analysis. Type of data set: functional, cell-based.
The target of data set [26] is Signal transducer and activator of transcription 3 (Homo sapiens) (UniProt P40763). The experiment in a line: Inhibition of STAT3 phosphorylation at Tyr705/Ser727 in human MCF7 cells by Western blot analysis. Type of data set: cell-based.
The test system of data set [27] is A2780. Briefly: Induction of apoptosis in human A2780 cells assessed as cleavage of PARP by Western blot analysis. The format is functional, cell-based.
Data set [28] is described as follows: Inhibition of JAK/STAT3 pathway in human A2780 cells assessed as reduction in survivin level. The format is cell-based.

Sequence of Signal transducer and activator of transcription 3 (Homo sapiens) (P40763 whole entry): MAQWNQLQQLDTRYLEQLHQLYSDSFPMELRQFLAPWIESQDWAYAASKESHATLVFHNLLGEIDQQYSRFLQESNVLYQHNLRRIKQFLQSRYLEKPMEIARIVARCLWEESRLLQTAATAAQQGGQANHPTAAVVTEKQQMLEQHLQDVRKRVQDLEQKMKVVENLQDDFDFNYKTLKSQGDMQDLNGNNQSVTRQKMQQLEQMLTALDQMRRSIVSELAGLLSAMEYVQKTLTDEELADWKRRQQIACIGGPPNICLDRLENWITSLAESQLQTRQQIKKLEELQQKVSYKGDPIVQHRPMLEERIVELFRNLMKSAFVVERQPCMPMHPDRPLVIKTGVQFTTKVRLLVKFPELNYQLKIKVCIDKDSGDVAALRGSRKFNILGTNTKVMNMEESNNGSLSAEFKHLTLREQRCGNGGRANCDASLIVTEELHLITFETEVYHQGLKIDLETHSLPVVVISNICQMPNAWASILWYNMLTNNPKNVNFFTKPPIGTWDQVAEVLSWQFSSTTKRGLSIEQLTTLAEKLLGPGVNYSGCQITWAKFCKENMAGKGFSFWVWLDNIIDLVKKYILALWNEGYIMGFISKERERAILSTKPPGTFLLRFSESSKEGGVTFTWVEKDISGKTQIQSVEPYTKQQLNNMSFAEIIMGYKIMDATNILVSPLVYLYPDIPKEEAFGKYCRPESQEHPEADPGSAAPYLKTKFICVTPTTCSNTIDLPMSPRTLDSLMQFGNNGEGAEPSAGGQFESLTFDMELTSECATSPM
Sequence of Tyrosine-protein kinase JAK1 (Homo sapiens) (P23458 whole entry): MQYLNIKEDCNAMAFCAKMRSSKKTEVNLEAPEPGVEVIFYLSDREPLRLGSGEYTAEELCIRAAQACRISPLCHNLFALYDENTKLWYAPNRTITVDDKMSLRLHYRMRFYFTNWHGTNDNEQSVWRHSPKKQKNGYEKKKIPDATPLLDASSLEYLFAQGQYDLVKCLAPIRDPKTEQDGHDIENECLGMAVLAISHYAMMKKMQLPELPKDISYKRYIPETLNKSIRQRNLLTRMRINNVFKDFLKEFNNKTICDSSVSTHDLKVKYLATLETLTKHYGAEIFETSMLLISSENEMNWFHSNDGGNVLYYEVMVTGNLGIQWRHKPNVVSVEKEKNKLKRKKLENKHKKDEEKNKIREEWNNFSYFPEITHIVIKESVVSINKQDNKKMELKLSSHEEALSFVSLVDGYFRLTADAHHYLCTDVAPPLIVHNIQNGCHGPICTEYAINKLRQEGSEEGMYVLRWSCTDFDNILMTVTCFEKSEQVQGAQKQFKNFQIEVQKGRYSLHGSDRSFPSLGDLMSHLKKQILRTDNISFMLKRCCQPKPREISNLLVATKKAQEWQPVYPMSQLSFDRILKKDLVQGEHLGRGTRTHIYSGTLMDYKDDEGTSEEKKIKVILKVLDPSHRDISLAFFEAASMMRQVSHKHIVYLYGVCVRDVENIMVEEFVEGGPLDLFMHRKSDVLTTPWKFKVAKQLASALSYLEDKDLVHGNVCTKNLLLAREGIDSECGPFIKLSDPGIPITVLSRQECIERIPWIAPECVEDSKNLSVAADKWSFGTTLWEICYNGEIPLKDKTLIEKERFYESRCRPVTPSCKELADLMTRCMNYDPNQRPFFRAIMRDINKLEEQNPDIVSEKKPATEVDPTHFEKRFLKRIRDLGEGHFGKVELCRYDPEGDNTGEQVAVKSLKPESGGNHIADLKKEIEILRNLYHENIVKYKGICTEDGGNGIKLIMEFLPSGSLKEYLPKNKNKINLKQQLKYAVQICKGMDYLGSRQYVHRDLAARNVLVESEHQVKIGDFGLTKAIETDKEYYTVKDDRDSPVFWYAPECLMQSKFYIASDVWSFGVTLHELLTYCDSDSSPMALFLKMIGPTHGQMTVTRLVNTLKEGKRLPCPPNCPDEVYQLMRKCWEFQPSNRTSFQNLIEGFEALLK

Turning to `CC1(C)c2ccc(CN3C/C(=C\c4ccc(F)cc4)C(=O)/C(=C/c4ccc(F)cc4)C3)cc2C(C)(C)N1[O]`, the results for the viability at 10 µM in the data set on MCF7 [1] and with A2780 [2] were 46.2% and 9.5%, respectively. In [3], the viability at 24 h, 10 µM came to 26.4%.
In the case of `O=C1/C(=C/c2ccc(F)cc2)CNC/C1=C\c1ccc(F)cc1`, the viability at 10 µM with MCF7 [1] was 17.1%; with A2780 [2] it was 12.4%. The viability at 24 h, 10 µM in data set [3] is 61.4%.
For `O=C1/C(=C/c2ccc(C(F)(F)F)cc2)CNC/C1=C\c1ccc(C(F)(F)F)cc1`, the viability at 10 µM with MCF7 [1] was 20.2%; with A2780 [2], 13.1%. For the same molecule, in data set [3], the viability at 24 h, 10 µM was 51.7%.
Consider `CC1(C)C=C(CN2C/C(=C\c3ccc(F)cc3)C(=O)/C(=C/c3ccc(F)cc3)C2)CC(C)(C)N1[O]`, for which the viability at 10 µM in the data set on MCF7 [1] stood at 20.1%; in the data set on A2780 [2], 6.86%. The viability at 24 h, 10 µM in [3] worked out at 51.4%.
For the molecule `COc1ccc(/C=C2\CNC/C(=C\c3ccc(OC)c(OC)c3OC)C2=O)c(OC)c1OC`, the viability at 10 µM in the data set on MCF7 [1] turned out to be 56.6%; in the data set on A2780 [2] it was 11%. In [3], the viability at 24 h, 10 µM is 32.3%.
With `O=C1/C(=C/c2ccccc2F)CNC/C1=C\c1ccccc1F`, the viability at 10 µM in the data set on MCF7 [1] amounted to 34.5%; in the data set on A2780 [2] it was 12.8%. Further, in data set [3], the viability at 24 h, 10 µM was 32.9%.
Regarding `CC1(C)CCC(C)(C#CCN2C/C(=C\c3ccc(F)cc3)C(=O)/C(=C/c3ccc(F)cc3)C2)N1[O]` (stereo not given), the viability at 10 µM was 38.3% in the data set on MCF7 [1] and 5.89% in the data set with A2780 [2]. Further, the viability at 24 h, 10 µM in data set [3] was found to be 50.7%.
For the molecule `CC1(C)C=C(NC(=O)N2C/C(=C\c3ccc(F)cc3)C(=O)/C(=C/c3ccc(F)cc3)C2)C(C)(C)N1[O]`, the viability at 10 µM in the data set on MCF7 [1] worked out at 12.6%; with A2780 [2], 5.9%. Also, the viability at 24 h, 10 µM in data set [3] is 36.7%.
Taken in the same sequence, the figures for `CC1(C)C=C(CN2C/C(=C\c3ccc(F)cc3)C(=O)/C(=C/c3ccc(F)cc3)C2)C(C)(C)N1` were 28.3%, 4.79% and 78.8%.
Taken in the same sequence, the figures for `COc1ccc(/C=C2\CN(CC3=CC(C)(C)N([O])C3(C)C)C/C(=C\c3ccc(OC)c(OC)c3OC)C2=O)c(OC)c1OC` were 28%, 26.1% and 53.1%.
On to `CC1(C)C=C(CN2C/C(=C\c3ccc(C(F)(F)F)cc3)C(=O)/C(=C/c3ccc(C(F)(F)F)cc3)C2)C(C)(C)N1[O]`, for which the viability at 10 µM in the data set with MCF7 [1] was 14.2%; with A2780 [2], 5.85%. The viability at 24 h, 10 µM in data set [3] is 17.1%.
Regarding `CC1=C(CN2C/C(=C\c3ccc(F)cc3)C(=O)/C(=C/c3ccc(F)cc3)C2)C(C)(C)N([O])C1(C)C`, the viability at 10 µM with MCF7 [1] turned out to be 42%; in the data set with A2780 [2] it was 6.75%. For the same molecule, the viability at 24 h, 10 µM in data set [3] was 56.8%.
As to `CC1(C)c2cnc(CN3C/C(=C\c4ccc(F)cc4)C(=O)/C(=C/c4ccc(F)cc4)C3)cc2C(C)(C)N1[O]`, the viability at 10 µM turned out to be 42.7% with MCF7 [1] and 5.26% in the data set on A2780 [2]. Further, the viability at 24 h, 10 µM in data set [3] was found to be 46.6%.
Turning to `CC1(C)C=C(C(=O)N2C/C(=C\c3ccc(F)cc3)C(=O)/C(=C/c3ccc(F)cc3)C2)C(C)(C)N1[O]`, the viability at 10 µM amounted to 12.4% in the data set on MCF7 [1] and 4.54% in the data set on A2780 [2]. The viability at 24 h, 10 µM in data set [3] worked out at 33.3%.
With `CC1(C)CCC(C)(/C=C/CN2C/C(=C\c3ccc(F)cc3)C(=O)/C(=C/c3ccc(F)cc3)C2)N1[O]` (stereo not given), the values for the viability at 10 µM in the data set with MCF7 [1] and in the data set with A2780 [2] were 43.1% and 5.81%, respectively. Besides, the viability at 24 h, 10 µM in data set [3] is 51.9%.
With `CC1(C)C=C(CN2C/C(=C\c3ccc(F)cc3)C(=O)/C(=C/c3ccc(F)cc3)C2)C(C)(C)N1[O]`, the figures for the viability at 10 µM with MCF7 [1] and with A2780 [2] were 16.6% and 20.5%, respectively. The inhibition entry in data set [4], in [7], in [14], in data set [15], in [17] and in data set [20] was “Active” in each case. In addition, the inhibition entry in [26] and in data set [28] was “Active” in each case. In addition, the result with A2780 [5], in the data set on OVCA3, in the data set with OV4, with SK-OV-3, in the data set on A2780 [6] and with A2780 [8] was Active. Also, the result with A2780 [9], in the data set on A2780 [10], in the data set on A2780 [11], with PA-1, in the data set on A2780 [12] and in the data set with A2780 [13] was Active. Further, the outcome in the data set listed under Homo sapiens, in the data set on MCF7 [16], with A2780 [19], in the data set with A2780 [21], in the data set with A2780 [22] and in the data set with A2780 [23] was Active. For the same molecule, the outcome with A2780 [24], in the data set with MCF7 [25] and in the data set on A2780 [27] was Active. Moreover, the Drug uptake entry with Liver, in the data set on Rattus norvegicus, in the data set on Blood and in the data set with Kidney was “Active” each time. The “growth inhibition (GI)” value in the data set with A2780 [18] is “Dose-dependent effect”. Besides, in data set [3], the viability at 24 h, 10 µM turned out to be 88.5%.
With `CC1(C)C=C(CN2C/C(=C\c3ccccc3F)C(=O)/C(=C/c3ccccc3F)C2)C(C)(C)N1[O]`, the viability at 10 µM in the data set on MCF7 [1] came out at 53.5%; in the data set on A2780 [2] it was 12.5%. The viability at 24 h, 10 µM in data set [3] amounted to 86.3%.
